This experiment concerns the target Insulin-like growth factor 1 receptor (Homo sapiens, UniProt P08069). In words: Activity at pre-activated human GST-His6-tagged IGF-1R expressed in Sf9 cells assessed as initial phosphorylation rate at 10 uM measured every 2 mins for 60 mins by Michaelis-Menten constant based ADP Quest assay. In outline: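 Reaction buffer was the same plus 0.1 mg/mL BSA, with kinase, peptide substrate and detection reagents. Started with ATP; fluorescence read every 2 min for 60 min; 3 independent experiments.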

Molecules are shown by their SMILES. Square brackets hold non-standard residues; d marks the D form. Peptide text beside a SMILES is read from it. Trp(6-Cl) = N[C@@H](Cc1c[nH]c2cc(Cl)ccc12)C(=O)O; 3Pal = N[C@@H](Cc1cccnc1)C(=O)O

Chain of Insulin-like growth factor 1 receptor (P08069 31-736 limits assumed): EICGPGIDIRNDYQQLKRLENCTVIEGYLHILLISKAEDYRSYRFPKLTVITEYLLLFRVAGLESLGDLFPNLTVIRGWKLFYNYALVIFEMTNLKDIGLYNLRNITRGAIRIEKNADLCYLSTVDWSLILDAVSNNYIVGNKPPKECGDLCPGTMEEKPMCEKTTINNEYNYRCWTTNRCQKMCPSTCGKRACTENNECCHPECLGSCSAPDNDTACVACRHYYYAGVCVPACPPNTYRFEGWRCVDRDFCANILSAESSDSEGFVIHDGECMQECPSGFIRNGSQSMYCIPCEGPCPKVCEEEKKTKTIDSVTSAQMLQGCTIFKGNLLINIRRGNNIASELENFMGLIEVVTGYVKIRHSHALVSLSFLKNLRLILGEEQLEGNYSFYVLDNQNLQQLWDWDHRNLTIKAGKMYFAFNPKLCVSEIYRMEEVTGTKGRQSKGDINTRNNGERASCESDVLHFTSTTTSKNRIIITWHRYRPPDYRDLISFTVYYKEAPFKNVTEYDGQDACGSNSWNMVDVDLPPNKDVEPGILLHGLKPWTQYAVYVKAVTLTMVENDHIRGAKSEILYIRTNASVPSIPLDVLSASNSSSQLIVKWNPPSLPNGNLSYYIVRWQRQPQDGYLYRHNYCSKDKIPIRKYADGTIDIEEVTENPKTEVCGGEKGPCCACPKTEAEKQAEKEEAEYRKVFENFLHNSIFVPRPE
Chain of Insulin-like growth factor 1 receptor (P08069 741-1367 limits assumed): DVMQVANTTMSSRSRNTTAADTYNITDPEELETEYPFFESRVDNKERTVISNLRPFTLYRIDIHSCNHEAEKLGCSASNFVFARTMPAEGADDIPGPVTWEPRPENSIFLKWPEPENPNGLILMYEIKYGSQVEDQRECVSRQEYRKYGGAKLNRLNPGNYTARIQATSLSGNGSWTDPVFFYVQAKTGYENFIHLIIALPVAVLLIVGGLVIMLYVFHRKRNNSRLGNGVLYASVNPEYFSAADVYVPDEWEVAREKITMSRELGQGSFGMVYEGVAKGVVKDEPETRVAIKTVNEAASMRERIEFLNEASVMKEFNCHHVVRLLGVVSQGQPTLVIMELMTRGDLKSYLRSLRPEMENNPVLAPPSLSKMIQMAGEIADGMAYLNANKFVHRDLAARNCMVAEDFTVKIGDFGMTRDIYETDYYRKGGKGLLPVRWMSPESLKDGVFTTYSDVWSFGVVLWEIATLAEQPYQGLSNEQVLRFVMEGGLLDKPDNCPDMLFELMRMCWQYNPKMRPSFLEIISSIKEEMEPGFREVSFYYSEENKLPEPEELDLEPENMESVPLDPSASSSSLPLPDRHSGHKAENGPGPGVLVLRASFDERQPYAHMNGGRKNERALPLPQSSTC

As for `CNC(=O)[C@@H](Cc1c[nH]c2ccccc12)NC(=O)CNC(=O)[C@H](Cc1ccccc1)NC(=O)[C@H](Cc1ccc(O)cc1)NC(=O)[C@H](CC(=O)O)NC(C)=O`, the Activity was determined as 0.09 nM/s.
To `CNC(=O)[C@@H](Cc1c[nH]c2ccccc12)NC(=O)[C@H](CCC(=O)O)NC(=O)[C@H](Cc1ccccc1)NC(=O)[C@H](Cc1ccc(O)cc1)NC(=O)[C@H](CC(=O)O)NC(C)=O` belongs 0.28 nM/s.
To `CNC(=O)[C@@H](Cc1c[nH]c2ccccc12)NC(=O)[C@H](CCC(=O)O)NC(=O)[C@H](Cc1ccccc1)NC(=O)[C@H](Cc1ccc(O)cc1)NC(=O)[C@H]1CCCC[C@@H]1C(=O)O` belongs 0.51 nM/s; to `CNC(=O)[C@H](Cc1c[nH]c2ccccc12)NC(=O)CNC(=O)[C@H](Cc1ccccc1)NC(=O)[C@H](Cc1ccc(O)cc1)NC(=O)[C@H](CC(=O)O)NC(C)=O`, 1.7 nM/s; to `CNC(=O)[C@H](Cc1c[nH]c2ccccc12)NC(=O)[C@H](CCC(=O)O)NC(=O)[C@H](Cc1ccccc1)NC(=O)[C@H](Cc1ccc(O)cc1)NC(=O)[C@@H]1CCCC[C@@H]1C(=O)O`, 4.6 nM/s.
Consider `CNC(=O)[C@H](Cc1c[nH]c2ccccc12)NC(=O)[C@H](CCC(=O)O)NC(=O)[C@H](Cc1ccccc1)NC(=O)[C@H](Cc1ccc(O)cc1)NC(=O)[C@@H]1CCCC[C@H]1C(=O)O`, for which the Activity turned out to be 1.1 nM/s.
In the case of `CNC(=O)[C@H](Cc1c[nH]c2ccccc12)NC(=O)[C@H](CCC(=O)O)NC(=O)[C@H](Cc1ccccc1)NC(=O)[C@H](Cc1ccc(O)cc1)NC(=O)[C@H](CC(=O)O)NC(C)=O`, the Activity was found to be 6.2 nM/s.
To `CNC(=O)[C@H](Cc1c[nH]c2ccccc12)NC(=O)[C@H](CCC(=O)O)NC(=O)[C@H](Cc1ccccc1)NC(=O)[C@H](Cc1ccc(O)cc1)NC(=O)[C@H](CCC(=O)O)NC(C)=O` belongs 2.5 nM/s; to `CNC(=O)[C@H](Cc1c[nH]c2ccccc12)NC(=O)[C@H](CCC(=O)O)NC(=O)[C@H](Cc1ccccc1)NC(=O)[C@H](Cc1ccc(O)cc1)NC(=O)[C@H]1CCCC[C@@H]1C(=O)O`, 10.9 nM/s.
To `CNC(=O)[C@H](Cc1c[nH]c2cc(Cl)ccc12)NC(=O)[C@H](CCC(=O)O)NC(=O)[C@H](Cc1ccccc1)NC(=O)[C@H](Cc1ccc(O)cc1)NC(=O)[C@H](Cc1cccnc1)NC(C)=O` (Ac-[3Pal]YFE[Trp(6-Cl)]-NHMe) belongs 1 nM/s.
Take `CNC(=O)[C@H](Cc1ccccc1)NC(=O)[C@H](CCC(=O)O)NC(=O)[C@H](Cc1ccccc1)NC(=O)[C@H](Cc1ccc(O)cc1)NC(=O)C1CCC1C(=O)O` (stereo partly drawn) (HELM PEPTIDE1{[O=C(O)C1CCC1C(=O)[*:2]].Y.F.E.F.[CN[*:1]]}$$$$V2.0): the Activity is 1.9 nM/s.
Turning to `CNC(=O)[C@H](Cc1c[nH]c2ccccc12)NC(=O)[C@H](CCC(=O)O)NC(=O)[C@H](Cc1ccccc1)NC(=O)[C@H](Cc1ccc(O)cc1)NC(=O)C1CCC1C(=O)O` (stereo partly drawn) (HELM PEPTIDE1{[O=C(O)C1CCC1C(=O)[*:2]].Y.F.E.W.[CN[*:1]]}$$$$V2.0), the Activity was 4.3 nM/s.
To `CNC(=O)[C@H](Cc1ccccc1)NC(=O)[C@H](CCC(=O)O)NC(=O)[C@H](Cc1ccccc1)NC(=O)[C@H](Cc1ccc(O)cc1)NC(=O)CCC(=O)O` (HELM PEPTIDE1{[O=C(O)CCC(=O)[*:2]].Y.F.E.F.[CN[*:1]]}$$$$V2.0) belongs 0.25 nM/s; to `CNC(=O)[C@H](Cc1c[nH]c2ccccc12)NC(=O)[C@H](CCC(=O)O)NC(=O)[C@H](Cc1ccccc1)NC(=O)[C@H](Cc1ccc(O)cc1)NC(=O)CCC(=O)O` (HELM PEPTIDE1{[O=C(O)CCC(=O)[*:2]].Y.F.E.W.[CN[*:1]]}$$$$V2.0), 1.45 nM/s; to `CNC(=O)[C@H](Cc1ccccc1)NC(=O)[C@H](CCC(=O)O)NC(=O)[C@H](Cc1ccccc1)NC(=O)[C@H](Cc1ccc(O)cc1)NC(=O)[C@@H]1CCCC[C@H]1C(=O)O` (HELM PEPTIDE1{[O=C(O)[C@@H]1CCCC[C@H]1C(=O)[*:2]].Y.F.E.F.[CN[*:1]]}$$$$V2.0), 0.17 nM/s.
To `CNC(=O)[C@H](Cc1ccccc1)NC(=O)[C@H](CCC(=O)O)NC(=O)[C@H](Cc1ccccc1)NC(=O)[C@H](Cc1ccc(O)cc1)NC(=O)[C@@H]1CCC[C@H]1C(=O)O` (HELM PEPTIDE1{[O=C(O)[C@@H]1CCC[C@H]1C(=O)[*:2]].Y.F.E.F.[CN[*:1]]}$$$$V2.0) belongs 3.8 nM/s.
To `CNC(=O)[C@H](Cc1c[nH]c2ccccc12)NC(=O)[C@H](CCC(=O)O)NC(=O)[C@H](Cc1ccccc1)NC(=O)[C@H](Cc1ccc(O)cc1)NC(=O)[C@@H]1CCC[C@H]1C(=O)O` (HELM PEPTIDE1{[O=C(O)[C@@H]1CCC[C@H]1C(=O)[*:2]].Y.F.E.W.[CN[*:1]]}$$$$V2.0) belongs 5.4 nM/s.
In the case of `CNC(=O)[C@H](Cc1ccccc1)NC(=O)[C@H](CCC(=O)O)NC(=O)[C@H](Cc1ccccc1)NC(=O)[C@H](Cc1ccc(O)cc1)NC(=O)[C@H]1CCCC[C@@H]1C(=O)O` (HELM PEPTIDE1{[O=C(O)[C@H]1CCCC[C@@H]1C(=O)[*:2]].Y.F.E.F.[CN[*:1]]}$$$$V2.0), the Activity is 5.2 nM/s.
To `CNC(=O)[C@H](Cc1ccccc1)NC(=O)[C@H](CCC(=O)O)NC(=O)[C@H](Cc1ccccc1)NC(=O)[C@H](Cc1ccc(O)cc1)NC(=O)[C@@H]1CCCC[C@@H]1C(=O)O` (HELM PEPTIDE1{[O=C(O)[C@H]1CCCC[C@H]1C(=O)[*:2]].Y.F.E.F.[CN[*:1]]}$$$$V2.0) belongs 1.1 nM/s; to `CNC(=O)[C@H](Cc1ccccc1)NC(=O)[C@H](CCC(=O)O)NC(=O)[C@H](Cc1ccccc1)NC(=O)[C@H](Cc1ccc(O)cc1)NC(=O)[C@H]1CCC[C@@H]1C(=O)O` (HELM PEPTIDE1{[O=C(O)[C@H]1CCC[C@@H]1C(=O)[*:2]].Y.F.E.F.[CN[*:1]]}$$$$V2.0), 0.24 nM/s.
Consider `CNC(=O)[C@H](Cc1c[nH]c2ccccc12)NC(=O)[C@H](CCC(=O)O)NC(=O)[C@H](Cc1ccccc1)NC(=O)[C@H](Cc1ccc(O)cc1)NC(=O)[C@H]1CCC[C@@H]1C(=O)O` (HELM PEPTIDE1{[O=C(O)[C@H]1CCC[C@@H]1C(=O)[*:2]].Y.F.E.W.[CN[*:1]]}$$$$V2.0), for which the Activity worked out at 0.84 nM/s.
Then `CNC(=O)[C@H](Cc1ccccc1)NC(=O)[C@H](CCC(=O)O)NC(=O)[C@H](Cc1ccccc1)NC(=O)[C@H](Cc1ccc(O)cc1)NC(=O)c1ccccc1[N+](=O)[O-]` (HELM PEPTIDE1{[O=C(c1ccccc1[N+](=O)[O-])[*:2]].Y.F.E.F.[CN[*:1]]}$$$$V2.0), with 4.6 nM/s; and `CNC(=O)[C@H](Cc1c[nH]c2ccccc12)NC(=O)[C@H](CCC(=O)O)NC(=O)[C@H](Cc1ccccc1)NC(=O)[C@H](Cc1ccc(O)cc1)NC(=O)c1ccccc1[N+](=O)[O-]` (HELM PEPTIDE1{[O=C(c1ccccc1[N+](=O)[O-])[*:2]].Y.F.E.W.[CN[*:1]]}$$$$V2.0), with 3.3 nM/s.
To `CNC(=O)[C@H](Cc1ccccc1)NC(=O)[C@H](CCC(=O)O)NC(=O)[C@H](Cc1ccccc1)NC(=O)[C@H](Cc1ccc(O)cc1)NC(=O)[C@H](CC(=O)O)NC(C)=O` (HELM PEPTIDE1{[ac].D.Y.F.E.F.[CN[*:1]]}$$$$V2.0) belongs 1.7 nM/s.
`CNC(=O)[C@H](Cc1c[nH]c2cc(Cl)ccc12)NC(=O)[C@H](CCC(=O)O)NC(=O)[C@H](Cc1ccccc1)NC(=O)[C@H](Cc1ccc(O)cc1)NC(=O)[C@H](CC(=O)O)NC(C)=O` (HELM PEPTIDE1{[ac].D.Y.F.E.[O=C([C@H](Cc1c[nH]c2cc(Cl)ccc12)N[*:1])[*:2]].[CN[*:1]]}$$$$V2.0): the Activity is 6.7 nM/s.
Then `CNC(=O)[C@H](Cc1ccc2ccccc2c1)NC(=O)[C@H](CCC(=O)O)NC(=O)[C@H](Cc1ccccc1)NC(=O)[C@H](Cc1ccc(O)cc1)NC(=O)[C@H](CC(=O)O)NC(C)=O` (HELM PEPTIDE1{[ac].D.Y.F.E.[O=C([C@H](Cc1ccc2ccccc2c1)N[*:1])[*:2]].[CN[*:1]]}$$$$V2.0), with 3.4 nM/s.
To `CNC(=O)[C@H](Cc1ccc(Cl)c(Cl)c1)NC(=O)[C@H](CCC(=O)O)NC(=O)[C@H](Cc1ccccc1)NC(=O)[C@H](Cc1ccc(O)cc1)NC(=O)[C@H](CC(=O)O)NC(C)=O` (HELM PEPTIDE1{[ac].D.Y.F.E.[O=C([C@H](Cc1ccc(Cl)c(Cl)c1)N[*:1])[*:2]].[CN[*:1]]}$$$$V2.0) belongs 2.1 nM/s; to `CNC(=O)[C@H](Cc1ccc(Cl)cc1)NC(=O)[C@H](CCC(=O)O)NC(=O)[C@H](Cc1ccccc1)NC(=O)[C@H](Cc1ccc(O)cc1)NC(=O)[C@H](CC(=O)O)NC(C)=O` (HELM PEPTIDE1{[ac].D.Y.F.E.[O=C([C@H](Cc1ccc(Cl)cc1)N[*:1])[*:2]].[CN[*:1]]}$$$$V2.0), 2.6 nM/s.
With `CNC(=O)[C@H](Cc1c[nH]c2cc(Cl)ccc12)NC(=O)CNC(=O)[C@H](Cc1ccccc1)NC(=O)[C@H](Cc1ccc(O)cc1)NC(=O)[C@H](CC(=O)O)NC(C)=O` (HELM PEPTIDE1{[ac].D.Y.F.G.[O=C([C@H](Cc1c[nH]c2cc(Cl)ccc12)N[*:1])[*:2]].[CN[*:1]]}$$$$V2.0), the Activity was found to be 2.1 nM/s.
Then `CNC(=O)[C@H](Cc1ccc2ccccc2c1)NC(=O)CNC(=O)[C@H](Cc1ccccc1)NC(=O)[C@H](Cc1ccc(O)cc1)NC(=O)[C@H](CC(=O)O)NC(C)=O` (HELM PEPTIDE1{[ac].D.Y.F.G.[O=C([C@H](Cc1ccc2ccccc2c1)N[*:1])[*:2]].[CN[*:1]]}$$$$V2.0), with 0.24 nM/s.
To `CNC(=O)[C@H](Cc1ccc(Cl)c(Cl)c1)NC(=O)CNC(=O)[C@H](Cc1ccccc1)NC(=O)[C@H](Cc1ccc(O)cc1)NC(=O)[C@H](CC(=O)O)NC(C)=O` (HELM PEPTIDE1{[ac].D.Y.F.G.[O=C([C@H](Cc1ccc(Cl)c(Cl)c1)N[*:1])[*:2]].[CN[*:1]]}$$$$V2.0) belongs 0.55 nM/s.
Then `CNC(=O)[C@H](Cc1ccc(Cl)cc1)NC(=O)CNC(=O)[C@H](Cc1ccccc1)NC(=O)[C@H](Cc1ccc(O)cc1)NC(=O)[C@H](CC(=O)O)NC(C)=O` (HELM PEPTIDE1{[ac].D.Y.F.G.[O=C([C@H](Cc1ccc(Cl)cc1)N[*:1])[*:2]].[CN[*:1]]}$$$$V2.0), with 0.47 nM/s; and `CNC(=O)[C@H](Cc1c[nH]c2cc(Cl)ccc12)NC(=O)[C@H](CCC(=O)O)NC(=O)[C@H](Cc1ccccc1)NC(=O)[C@H](Cc1ccc(O)cc1)NC(=O)[C@H](CCC(=O)O)NC(C)=O` (HELM PEPTIDE1{[ac].E.Y.F.E.[O=C([C@H](Cc1c[nH]c2cc(Cl)ccc12)N[*:1])[*:2]].[CN[*:1]]}$$$$V2.0), with 3.3 nM/s.

Source of the values: ChEMBL document CHEMBL2146397, “The Substrate-Activity-Screening methodology applied to receptor tyrosine kinases: a proof-of-concept study” (Eur J Med Chem, 2012).
